The source of these data is PubChem BioAssay.

A short description of experiment [1]: Her2 expression decrease, cell viability multiplex – SKBR3 breast tumor cells, AlphaScreen, ATP viability, primary screen (AID 461;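 active = Her2 level under about 52% in both replicate screens, with viability over 70% of control, limit read from the data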;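 for Her2 level: lower value means less Her2 protein in the cells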;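 for viability: percent of carrier control wells set as 100% viability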). The following applies: SKBR3 Her2 protein level, 18-24 h, measured here: SKBR3 viability, ATP luminescence, at 10 µM. Background: Alpha assays give light when donor and acceptor beads are brought close together.
Experiment [2] addresses Receptor tyrosine-protein kinase erbB-2 (Homo sapiens) (UniProt P04626). The description is as above. Conditions: 18-24 h, at 10 µM, stronger effect = lower value.
The nature of experiment [3]: reduced viability of SK-BR-3 breast cancer cells – cell-based, 24 h, human, pilot screen (AID 572;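 active = viability at or below 10% of carrier control in both of two separate runs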;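 note: compound exposure lasted between 18 and 24 h rather than exactly 24 h; 100% = carrier-treated control wells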). The following applies: SK-BR-3 viability, CellTiter-Glo luminescence, at 10 µM, stronger effect = lower value. Background: Cellular ATP, detected with luciferase, serves as a proxy for viable cell number.
Experiment [4] in a line: HUVEC growth inhibition – cell-based, human, primary screen (AID 575;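 active = viability at or below 30% in both replicate assays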;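 note: 100% = median of untreated cell wells with 0.1% DMSO on each plate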). The following applies: HUVEC proliferation, CellTiter-Glo luminescence, 72 h; at 10 µM; stronger effect = lower value. The method in brief:
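material = primary HUVEC, no more than 12 passages | input = 1250 cells per well | controls = vehicle and MePR control wells | measured by = CTG luminescence | times = 72 h compound incubation | format = collagen-coated 384-well format | read-out = % viability vs DMSO wells | doses = single 10 µM dose, 0.1% DMSO, from 5x medium stock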

Experiment [5] can be described thus: H69AR cell proliferation blockers – human, duplicate replicates, primary screen (AID 580;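 active = viability at or under a set limit in both replicates, limit being median viability minus 3 SD, cut at about 48% in these data, passing the limit was not always enough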;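 note: 100% = mean luminescence of untreated wells and 0% = no signal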). Conditions: H69AR lung tumor cells viability, ATP luminescence, 72 h; at 10 µM; stronger effect = lower value.
Experiment [6] is described as follows: MRP1 drug-resistance reversers in H69AR cells – cell-based, doxorubicin co-treatment, pilot screen (AID 601;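 active = viability loss from added drug above about 55%, and viability with drug at most 40%, in both replicates, limit read from the data, passing the limit was not always enough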). Conditions: CellTiter-Glo, 72 h, at 10 µM; for differential viability (reversal): stronger effect = higher value.
Experiment [7] can be described thus: yeast transport mutant growth inhibition pilot in 384-well plates, post-Golgi transport modulator project (AID 636; in the data active = inhibition above about 31%). The following applies: absorbance 615 nm, about 18 h, stronger effect = higher value.
The nature of experiment [8]: growth suppression of yeast trafficking mutant, preliminary HTS, modulators of trafficking downstream of Golgi apparatus project, 1536-format plate, OD 615 nm (AID 637). Conditions: yeast transport mutant growth, absorbance 615 nm, 18 h; stronger effect = higher value.
Where [9] appears, read: H69AR cells + 2 uM doxorubicin, measured here: viability with 2 uM doxorubicin, stronger effect = lower value.
[10] abbreviates: H69AR cells, compound alone cytotoxicity.

The structures appear in SMILES notation. Active and inactive are the calls of the source. Cut-off read from the data, not from the text of the source, unless noted: active = inhibition above about 30%; inactive = the rest.

Receptor tyrosine-protein kinase erbB-2 (Homo sapiens), sequence (P04626 whole entry, looked up): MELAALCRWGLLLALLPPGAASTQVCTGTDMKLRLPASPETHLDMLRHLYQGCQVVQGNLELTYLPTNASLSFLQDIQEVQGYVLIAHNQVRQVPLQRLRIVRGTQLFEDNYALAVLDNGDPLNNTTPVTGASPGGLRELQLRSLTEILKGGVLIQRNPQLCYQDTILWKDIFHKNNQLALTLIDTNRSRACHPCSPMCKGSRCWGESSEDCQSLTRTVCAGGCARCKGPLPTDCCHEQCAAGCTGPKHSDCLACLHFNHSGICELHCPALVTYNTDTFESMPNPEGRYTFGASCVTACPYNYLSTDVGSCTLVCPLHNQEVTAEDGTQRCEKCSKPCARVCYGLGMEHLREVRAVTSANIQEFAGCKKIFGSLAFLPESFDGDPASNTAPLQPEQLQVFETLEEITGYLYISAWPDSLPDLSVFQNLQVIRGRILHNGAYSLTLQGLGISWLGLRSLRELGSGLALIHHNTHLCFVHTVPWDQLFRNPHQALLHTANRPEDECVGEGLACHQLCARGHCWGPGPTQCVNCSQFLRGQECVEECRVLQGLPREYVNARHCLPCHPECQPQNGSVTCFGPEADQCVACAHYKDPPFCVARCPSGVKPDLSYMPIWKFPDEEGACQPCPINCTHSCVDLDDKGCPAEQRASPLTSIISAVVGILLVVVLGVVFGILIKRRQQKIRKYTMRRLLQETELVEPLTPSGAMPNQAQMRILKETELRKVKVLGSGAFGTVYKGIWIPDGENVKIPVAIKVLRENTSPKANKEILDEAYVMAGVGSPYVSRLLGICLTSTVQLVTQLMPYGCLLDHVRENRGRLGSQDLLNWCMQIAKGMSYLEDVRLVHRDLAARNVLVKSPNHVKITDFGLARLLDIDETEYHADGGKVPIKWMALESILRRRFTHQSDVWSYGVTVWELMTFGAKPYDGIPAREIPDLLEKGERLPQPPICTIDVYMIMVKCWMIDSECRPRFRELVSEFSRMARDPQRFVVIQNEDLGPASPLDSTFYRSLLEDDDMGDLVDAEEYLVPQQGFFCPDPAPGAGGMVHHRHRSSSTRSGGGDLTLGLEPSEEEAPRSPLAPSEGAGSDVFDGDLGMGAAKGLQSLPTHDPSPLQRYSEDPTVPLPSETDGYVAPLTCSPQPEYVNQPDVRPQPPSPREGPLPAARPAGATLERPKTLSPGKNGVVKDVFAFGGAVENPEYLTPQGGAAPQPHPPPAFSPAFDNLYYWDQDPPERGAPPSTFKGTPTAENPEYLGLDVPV

The term viability denotes a read-out of living cells in per cent, often relative to untreated cells. Broadly, the inhibition is the relative decrease from the control value, in per cent. For `O=C(Nc1ccc2c(c1)OCO2)c1cc2ncc(Br)cn2n1`, the viability in experiment [1] is 101%; in experiment [3], 101% (inactive); in experiment [4], 84.8% (inactive); in experiment [5], 86.8% (inactive); in experiment [6] (setting [9]), 104%; in experiment [6] (setting [10]), 86.8%. Besides, the Her2 level in experiment [2] was 104% (inactive). For the same molecule, in experiment [6] (H69AR cells + 2 uM doxorubicin), the differential viability (reversal) was -17.3% (inactive). Also, the inhibition in experiment [7] was -4.67% (inactive); in experiment [8], -0.16% (inactive).
Regarding `O=C(Cn1nnc(-c2ccc(CN3CCOCC3)cc2)n1)NC1CCCCC1`, the viability in experiment [1] is 108%; in experiment [3] it was 108% (inactive); in experiment [4], 106% (inactive); in experiment [5], 101% (inactive); in experiment [6] (setting [9]), 97.1%; in experiment [6] (setting [10]), 101%. Moreover, in experiment [2], the Her2 level is 104% (inactive). Besides, the differential viability (reversal) in experiment [6] (H69AR cells + 2 uM doxorubicin) is 4.09% (inactive). Moreover, the inhibition is -5.73% (inactive) in experiment [7] and 3.28% (inactive) in experiment [8].
As to `O=C(CSc1nnc(-c2ccncc2)n1-c1ccc(F)cc1)NC(=O)NCc1ccco1`, the viability in experiment [1] was 132%; in experiment [3] it was 132% (inactive); in experiment [4] it was 89.1% (inactive); in experiment [5], 86% (inactive); in experiment [6] (setting [9]), 87.8%; in experiment [6] (setting [10]), 86%. The Her2 level in experiment [2] was 89% (inactive). Also, the differential viability (reversal) in experiment [6] (H69AR cells + 2 uM doxorubicin) was -1.76% (inactive). The inhibition was -7.4% (inactive) in experiment [7] and -3.97% (inactive) in experiment [8].
Turning to `CCOC(=O)c1ccc(NC(=O)CCc2c(C)nc3ncnn3c2C)cc1`, the viability in experiment [1] was 88%; in experiment [3], 88% (inactive); in experiment [4] it was 107% (inactive); in experiment [5] it was 92.7% (inactive); in experiment [6] (setting [9]) it was 102%; in experiment [6] (setting [10]), 92.7%. For the same molecule, the Her2 level in experiment [2] is 95.5% (inactive). Further, the differential viability (reversal) in experiment [6] (H69AR cells + 2 uM doxorubicin) is -9.71% (inactive). The results for the inhibition in experiment [7] and in experiment [8] were 1.37% (inactive) and -5.56% (inactive), respectively.
With `O=C(CCn1c(=O)sc2ccccc21)Nc1cccnc1`, the viability in experiment [1] was 104%; in experiment [3], 104% (inactive); in experiment [4] it was 96.8% (inactive); in experiment [5], 99.6% (inactive); in experiment [6] (setting [9]), 91%; in experiment [6] (setting [10]), 99.6%. The Her2 level in experiment [2] was 92% (inactive). The differential viability (reversal) in experiment [6] (H69AR cells + 2 uM doxorubicin) was 8.59% (inactive). Further, the figures for the inhibition in experiment [7] and in experiment [8] were -3.87% (inactive) and 1.48% (inactive), respectively.
As for `C=CCn1c(COc2ccccc2F)nnc1SCC(=O)N1CC(=O)Nc2ccccc21`, the viability in experiment [1] is 92%; in experiment [3] it was 92% (inactive); in experiment [4] it was 109% (inactive); in experiment [5] it was 92.2% (inactive); in experiment [6] (setting [9]), 89.3%; in experiment [6] (setting [10]) it was 92.2%. Further, in experiment [2], the Her2 level is 104% (inactive). Further, the differential viability (reversal) in experiment [6] (H69AR cells + 2 uM doxorubicin) was 2.88% (inactive). For the same molecule, the values for the inhibition in experiment [7] and in experiment [8] were -4.46% (inactive) and 51.5% (active), respectively.
`COc1ccccc1N1CCN(Cc2nnnn2CCc2ccccc2)CC1`: the viability was 88% in experiment [1]; 88% (inactive) in experiment [3]; 91.5% (inactive) in experiment [4]; 93.2% (inactive) in experiment [5]; 89.7% in experiment [6] (setting [9]); 93.2% in experiment [6] (setting [10]). Besides, the Her2 level in experiment [2] is 112% (inactive). In experiment [6] (H69AR cells + 2 uM doxorubicin), the differential viability (reversal) is 3.56% (inactive). Moreover, the inhibition in experiment [7] is 1.51% (inactive); in experiment [8], 25.6% (inactive).
On to `Cc1ncoc1C(=O)Nc1cccc(Cl)c1C`, for which the viability in experiment [1] was 104%; in experiment [3] it was 104% (inactive); in experiment [4] it was 113% (inactive); in experiment [5], 101% (inactive); in experiment [6] (setting [9]) it was 85.1%; in experiment [6] (setting [10]) it was 101%. In addition, the Her2 level in experiment [2] was 114% (inactive). The differential viability (reversal) in experiment [6] (H69AR cells + 2 uM doxorubicin) was 15.6% (inactive). Moreover, the inhibition is -3.78% (inactive) in experiment [7] and 0.33% (inactive) in experiment [8].
As for `Cc1cc(O)c(C2(C(F)(F)F)NCCNC2=O)cc1C` (stereo not given), the viability is 100% in experiment [1]; 100% (inactive) in experiment [3]; 99.5% (inactive) in experiment [4]; 98.8% (inactive) in experiment [5]; 91.7% in experiment [6] (setting [9]); 98.8% in experiment [6] (setting [10]). For the same molecule, the Her2 level in experiment [2] is 96% (inactive). In addition, the differential viability (reversal) in experiment [6] (H69AR cells + 2 uM doxorubicin) was 7.08% (inactive). In addition, the inhibition in experiment [7] is -4.61% (inactive); in experiment [8], -0.32% (inactive).
`COc1ccc(CCn2c(NCCCN3CCOCC3)nc3c2c(=O)[nH]c(=O)n3C)cc1`: the viability was 84.5% in experiment [1]; 84.5% (inactive) in experiment [3]; 76.6% (inactive) in experiment [4]; 87.3% (inactive) in experiment [5]; 86.9% in experiment [6] (setting [9]); 87.3% in experiment [6] (setting [10]). For the same molecule, the Her2 level in experiment [2] was 86% (inactive). In addition, the differential viability (reversal) in experiment [6] (H69AR cells + 2 uM doxorubicin) was 0.365% (inactive). The results for the inhibition in experiment [7] and in experiment [8] were 4.13% (inactive) and 30.3% (active), respectively.
In the case of `CC(C)CC(c1nnnn1C1CCCC1)N1CCN(c2ccccc2F)CC1` (stereo not given), the viability was 92.5% in experiment [1]; 92.5% (inactive) in experiment [3]; 103% (inactive) in experiment [4]; 84.2% (inactive) in experiment [5]; 91.9% in experiment [6] (setting [9]); 84.2% in experiment [6] (setting [10]). Besides, the Her2 level in experiment [2] was 94% (inactive). The differential viability (reversal) in experiment [6] (H69AR cells + 2 uM doxorubicin) is -7.72% (inactive). Besides, the results for the inhibition in experiment [7] and in experiment [8] were -6.32% (inactive) and 10.7% (inactive), respectively.
In the case of `Cc1nnc(SCc2cc(=O)[nH]c(N3CCCCC3)n2)s1`, the viability was 94% in experiment [1]; 94% (inactive) in experiment [3]; 107% (inactive) in experiment [4]; 94.1% (inactive) in experiment [5]; 91.9% in experiment [6] (setting [9]); 94.1% in experiment [6] (setting [10]). In addition, the Her2 level in experiment [2] was 86.5% (inactive). Besides, the differential viability (reversal) in experiment [6] (H69AR cells + 2 uM doxorubicin) is 2.25% (inactive). For the same molecule, the inhibition is -7.3% (inactive) in experiment [7] and -2.86% (inactive) in experiment [8].
For `Cc1ccc(NC(=O)CCN2CCc3ccccc3C2)cc1`, the viability in experiment [1] was 91.5%; in experiment [3], 91.5% (inactive); in experiment [4] it was 109% (inactive); in experiment [5], 99.7% (inactive); in experiment [6] (setting [9]) it was 101%; in experiment [6] (setting [10]), 99.7%. The Her2 level in experiment [2] is 92.5% (inactive). The differential viability (reversal) in experiment [6] (H69AR cells + 2 uM doxorubicin) was -0.975% (inactive). The inhibition in experiment [7] is -5.21% (inactive); in experiment [8], -4.92% (inactive).
Turning to `COc1ccccc1-c1cn[nH]c(=S)n1`, the viability in experiment [1] is 101%; in experiment [3], 101% (inactive); in experiment [4], 100% (inactive); in experiment [5], 96.1% (inactive); in experiment [6] (setting [9]) it was 92.9%; in experiment [6] (setting [10]), 96.1%. Besides, the Her2 level in experiment [2] is 108% (inactive). In addition, the differential viability (reversal) in experiment [6] (H69AR cells + 2 uM doxorubicin) is 3.25% (inactive). The values for the inhibition in experiment [7] and in experiment [8] were 1.07% (inactive) and -8.06% (inactive), respectively.
